Assay results taken from ChEMBL document CHEMBL4689842, “EUbOPEN Chemogenomics Library wave 1” (2021).

What was measured:
Format in all cases: toxicity, cell-based
U2OS [1] = assay: Multiplex assay against U2OS; details: human
Outline: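 Values for tubulin, mitochondrial-mass and membrane-permeability phenotypes are per cents of cells with healthy nuclei. These cells were identified by CellPathfinder machine-learning gating of live cells that had been stained at seeding with Hoechst33342, BioTracker Green Microtubule Cytoskeleton Dye, MitoTracker Red and Annexin V Alexa Fluor 680 and imaged on a CQ1 microscope at 37°C and 5% CO2 after compound addition. The gating first set Hoechst high-intensity objects apart from normal cells, then split normal cells into healthy, pyknosed or fragmented nuclei, and pyknosed cells into mitotic or apoptotic.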

HEK-293T = assay: Incucyte cell viability with HEK293T; details: human, 10 µM, compound concentration 10 uM; further: filed as whole numbers so only -1 and 0 and 1 occur
Fibroblast = assay: Incucyte cell viability with human fibroblast; details: 10 µM, compound concentration 10 uM; further: filed as whole numbers so only -1 and 0 and 1 occur
U2OS [2] = assay: Incucyte cell viability with U2OS; details: human, 10 µM, compound concentration 10 uM; further: filed as whole numbers so only -1 and 0 and 1 occur
[3] = 12 h, 1 µM, compound concentration 1 uM, replicate 1
[4] = 12 h, 1 µM, compound concentration 1 uM, replicate 2
[5] = 12 h, 10 µM, compound concentration 10 uM, replicate 1
[6] = 12 h, 10 µM, compound concentration 10 uM, replicate 2
[7] = 24 h, 1 µM, compound concentration 1 uM, replicate 1
[8] = 24 h, 1 µM, compound concentration 1 uM, replicate 2
[9] = 24 h, 10 µM, compound concentration 10 uM, replicate 1
[10] = 24 h, 10 µM, compound concentration 10 uM, replicate 2
[11] = 0 h, replicate number 2, timepoint 0 hours
[12] = 6 h, replicate number 1, timepoint 6 hours
[13] = 12 h, replicate number 1, timepoint 12 hours
[14] = 18 h, replicate number 1, timepoint 18 hours
[15] = 24 h, replicate number 1, timepoint 24 hours
[16] = 18 h, replicate number 2, timepoint 18 hours

Q: Which “Population Apoptotic (%)” value (U2OS [1]; [3]) does the source give for CC[C@@H]1C(=O)N(C)c2cnc(Nc3ccc(C(=O)NC4CCN(C)CC4)cc3OC)nc2N1C1CCCC1 [BI-2536] here?
A: 100%

Q: And the “Population Fragmented Nuclei (%)” value (U2OS [1]; [3])?
A: 16%

Q: What about the “Population Healthy Nuclei (%)” value (U2OS [1]; [3]) of the same molecule?
A: 80%

Q: And the “Population Hoechst High Intensity Objects (%)” value (U2OS [1]; [3])?
A: 1%

Q: And the “Population Membrane Permeable-Phenotype (%)” value (U2OS [1]; [3])?
A: 40%

Q: What about the “Population Mitochondria Different-Phenotype (%)” value (U2OS [1]; [3]) of the same molecule?
A: 16%

Q: And the “Population Mitotic Cells (%)” value (U2OS [1]; [3])?
A: 0%

Q: And the “Population Normal (%)” value (U2OS [1]; [3])?
A: 98%

Q: And the “Population Pyknosed Nuclei (%)” value (U2OS [1]; [3])?
A: 3%

Q: And the “Population Tubulin-Different-Phenotype (%)” value (U2OS [1]; [3])?
A: 35%

Q: What about the “Total Cell Count” value (U2OS [1]; [3]) of the same molecule?
A: 142

Q: And the “Population Apoptotic (%)” value (U2OS [1]; [4])?
A: 70%

Q: And the “Population Fragmented Nuclei (%)” value (U2OS [1]; [4])?
A: 10%

Q: And the “Population Healthy Nuclei (%)” value (U2OS [1]; [4])?
A: 79%

Q: And the “Population Hoechst High Intensity Objects (%)” value (U2OS [1]; [4])?
A: 8%

Q: And the “Population Membrane Permeable-Phenotype (%)” value (U2OS [1]; [4])?
A: 33%

Q: And the “Population Mitochondria Different-Phenotype (%)” value (U2OS [1]; [4])?
A: 24%

Q: What about the “Population Mitotic Cells (%)” value (U2OS [1]; [4]) of the same molecule?
A: 30%

Q: And the “Population Normal (%)” value (U2OS [1]; [4])?
A: 91%

Q: What about the “Population Pyknosed Nuclei (%)” value (U2OS [1]; [4]) of the same molecule?
A: 10%

Q: What about the “Population Tubulin-Different-Phenotype (%)” value (U2OS [1]; [4]) of the same molecule?
A: 34%

Q: And the “Total Cell Count” value (U2OS [1]; [4])?
A: 107

Q: What about the “Population Apoptotic (%)” value (U2OS [1]; [5]) of the same molecule?
A: 76%

Q: What about the “Population Fragmented Nuclei (%)” value (U2OS [1]; [5]) of the same molecule?
A: 15%

Q: And the “Population Healthy Nuclei (%)” value (U2OS [1]; [5])?
A: 76%

Q: And the “Population Hoechst High Intensity Objects (%)” value (U2OS [1]; [5])?
A: 2%

Q: What about the “Population Membrane Permeable-Phenotype (%)” value (U2OS [1]; [5]) of the same molecule?
A: 41%

Q: What about the “Population Mitochondria Different-Phenotype (%)” value (U2OS [1]; [5]) of the same molecule?
A: 72%

Q: What about the “Population Mitotic Cells (%)” value (U2OS [1]; [5]) of the same molecule?
A: 23%

Q: And the “Population Normal (%)” value (U2OS [1]; [5])?
A: 97%

Q: What about the “Population Pyknosed Nuclei (%)” value (U2OS [1]; [5]) of the same molecule?
A: 8%

Q: And the “Population Tubulin-Different-Phenotype (%)” value (U2OS [1]; [5])?
A: 99%

Q: And the “Total Cell Count” value (U2OS [1]; [5])?
A: 160

Q: And the “Population Apoptotic (%)” value (U2OS [1]; [6])?
A: 81%

Q: What about the “Population Fragmented Nuclei (%)” value (U2OS [1]; [6]) of the same molecule?
A: 23%

Q: What about the “Population Healthy Nuclei (%)” value (U2OS [1]; [6]) of the same molecule?
A: 67%

Q: And the “Population Hoechst High Intensity Objects (%)” value (U2OS [1]; [6])?
A: 8%

Q: What about the “Population Membrane Permeable-Phenotype (%)” value (U2OS [1]; [6]) of the same molecule?
A: 51%

Q: What about the “Population Mitochondria Different-Phenotype (%)” value (U2OS [1]; [6]) of the same molecule?
A: 94%

Q: And the “Population Mitotic Cells (%)” value (U2OS [1]; [6])?
A: 18%

Q: And the “Population Normal (%)” value (U2OS [1]; [6])?
A: 91%

Q: What about the “Population Pyknosed Nuclei (%)” value (U2OS [1]; [6]) of the same molecule?
A: 9%

Q: And the “Population Tubulin-Different-Phenotype (%)” value (U2OS [1]; [6])?
A: 100%

Q: And the “Total Cell Count” value (U2OS [1]; [6])?
A: 123

Q: And the “Population Apoptotic (%)” value (U2OS [1]; [7])?
A: 46%

Q: What about the “Population Fragmented Nuclei (%)” value (U2OS [1]; [7]) of the same molecule?
A: 17%

Q: And the “Population Healthy Nuclei (%)” value (U2OS [1]; [7])?
A: 73%

Q: What about the “Population Hoechst High Intensity Objects (%)” value (U2OS [1]; [7]) of the same molecule?
A: 2%

Q: What about the “Population Membrane Permeable-Phenotype (%)” value (U2OS [1]; [7]) of the same molecule?
A: 20%

Q: What about the “Population Mitochondria Different-Phenotype (%)” value (U2OS [1]; [7]) of the same molecule?
A: 29%

Q: And the “Population Mitotic Cells (%)” value (U2OS [1]; [7])?
A: 53%

Q: What about the “Population Normal (%)” value (U2OS [1]; [7]) of the same molecule?
A: 97%

Q: And the “Population Pyknosed Nuclei (%)” value (U2OS [1]; [7])?
A: 9%

Q: What about the “Population Tubulin-Different-Phenotype (%)” value (U2OS [1]; [7]) of the same molecule?
A: 17%

Q: And the “Total Cell Count” value (U2OS [1]; [7])?
A: 145

Q: And the “Population Apoptotic (%)” value (U2OS [1]; [8])?
A: 55%

Q: And the “Population Fragmented Nuclei (%)” value (U2OS [1]; [8])?
A: 21%

Q: What about the “Population Healthy Nuclei (%)” value (U2OS [1]; [8]) of the same molecule?
A: 69%

Q: And the “Population Hoechst High Intensity Objects (%)” value (U2OS [1]; [8])?
A: 12%

Q: And the “Population Membrane Permeable-Phenotype (%)” value (U2OS [1]; [8])?
A: 15%

Q: What about the “Population Mitochondria Different-Phenotype (%)” value (U2OS [1]; [8]) of the same molecule?
A: 35%

Q: And the “Population Mitotic Cells (%)” value (U2OS [1]; [8])?
A: 44%

Q: What about the “Population Normal (%)” value (U2OS [1]; [8]) of the same molecule?
A: 87%

Q: What about the “Population Pyknosed Nuclei (%)” value (U2OS [1]; [8]) of the same molecule?
A: 8%

Q: What about the “Population Tubulin-Different-Phenotype (%)” value (U2OS [1]; [8]) of the same molecule?
A: 10%

Q: And the “Total Cell Count” value (U2OS [1]; [8])?
A: 115

Q: What about the “Population Apoptotic (%)” value (U2OS [1]; [9]) of the same molecule?
A: 93%

Q: And the “Population Fragmented Nuclei (%)” value (U2OS [1]; [9])?
A: 18%

Q: And the “Population Healthy Nuclei (%)” value (U2OS [1]; [9])?
A: 72%

Q: What about the “Population Hoechst High Intensity Objects (%)” value (U2OS [1]; [9]) of the same molecule?
A: 5%

Q: What about the “Population Membrane Permeable-Phenotype (%)” value (U2OS [1]; [9]) of the same molecule?
A: 61%

Q: And the “Population Mitochondria Different-Phenotype (%)” value (U2OS [1]; [9])?
A: 99%

Q: What about the “Population Mitotic Cells (%)” value (U2OS [1]; [9]) of the same molecule?
A: 6%

Q: And the “Population Normal (%)” value (U2OS [1]; [9])?
A: 94%

Q: And the “Population Pyknosed Nuclei (%)” value (U2OS [1]; [9])?
A: 9%

Q: And the “Population Tubulin-Different-Phenotype (%)” value (U2OS [1]; [9])?
A: 99%

Q: What about the “Total Cell Count” value (U2OS [1]; [9]) of the same molecule?
A: 180

Q: What about the “Population Apoptotic (%)” value (U2OS [1]; [10]) of the same molecule?
A: 88%

Q: What about the “Population Fragmented Nuclei (%)” value (U2OS [1]; [10]) of the same molecule?
A: 22%

Q: What about the “Population Healthy Nuclei (%)” value (U2OS [1]; [10]) of the same molecule?
A: 70%

Q: What about the “Population Hoechst High Intensity Objects (%)” value (U2OS [1]; [10]) of the same molecule?
A: 10%

Q: And the “Population Membrane Permeable-Phenotype (%)” value (U2OS [1]; [10])?
A: 84%

Q: And the “Population Mitochondria Different-Phenotype (%)” value (U2OS [1]; [10])?
A: 100%

Q: And the “Population Mitotic Cells (%)” value (U2OS [1]; [10])?
A: 11%

Q: And the “Population Normal (%)” value (U2OS [1]; [10])?
A: 89%

Q: What about the “Population Pyknosed Nuclei (%)” value (U2OS [1]; [10]) of the same molecule?
A: 7%

Q: What about the “Population Tubulin-Different-Phenotype (%)” value (U2OS [1]; [10]) of the same molecule?
A: 100%

Q: What about the “Total Cell Count” value (U2OS [1]; [10]) of the same molecule?
A: 135

Q: And the “Growth Rate” value (HEK-293T; [11])?
A: 1

Q: What about the “Growth Rate” value (HEK-293T; [12]) of the same molecule?
A: 0

Q: And the “Growth Rate” value (HEK-293T; [13])?
A: 0

Q: And the “Growth Rate” value (HEK-293T; [14])?
A: 0

Q: And the “Growth Rate” value (HEK-293T; [15])?
A: 0

Q: What about the “Growth Rate” value (Fibroblast; 0 h, replicate number 1, timepoint 0 hours) of the same molecule?
A: 0

Q: What about the “Growth Rate” value (Fibroblast; [13]) of the same molecule?
A: 1

Q: What about the “Growth Rate” value (Fibroblast; [14]) of the same molecule?
A: 0

Q: And the “Growth Rate” value (Fibroblast; [16])?
A: 1

Q: And the “Growth Rate” value (Fibroblast; [15])?
A: 0

Q: What about the “Growth Rate” value (U2OS [2]; [11]) of the same molecule?
A: 0

Q: What about the “Growth Rate” value (U2OS [2]; [12]) of the same molecule?
A: 0

Q: What about the “Growth Rate” value (U2OS [2]; [13]) of the same molecule?
A: 0

Q: What about the “Growth Rate” value (U2OS [2]; [14]) of the same molecule?
A: 0

Q: And the “Growth Rate” value (U2OS [2]; [16])?
A: 1

Q: And the “Growth Rate” value (U2OS [2]; [15])?
A: 0

Q: And the “Growth Rate” value (U2OS [2]; 24 h, replicate number 2, timepoint 24 hours)?
A: 1
